Calls of active or inactive are those of the source. No cut-off for these calls is given here.
How the values were obtained:
[1] = biological target: T1, 5-hydroxytryptamine receptor 3A (Cavia porcellus) (UniProt O70212); test: Agonist activity at 5HT3 receptor in Hartley guinea-pig ileum assessed as muscle contraction; format: functional, tissue-based
T1 sequence (whole entry): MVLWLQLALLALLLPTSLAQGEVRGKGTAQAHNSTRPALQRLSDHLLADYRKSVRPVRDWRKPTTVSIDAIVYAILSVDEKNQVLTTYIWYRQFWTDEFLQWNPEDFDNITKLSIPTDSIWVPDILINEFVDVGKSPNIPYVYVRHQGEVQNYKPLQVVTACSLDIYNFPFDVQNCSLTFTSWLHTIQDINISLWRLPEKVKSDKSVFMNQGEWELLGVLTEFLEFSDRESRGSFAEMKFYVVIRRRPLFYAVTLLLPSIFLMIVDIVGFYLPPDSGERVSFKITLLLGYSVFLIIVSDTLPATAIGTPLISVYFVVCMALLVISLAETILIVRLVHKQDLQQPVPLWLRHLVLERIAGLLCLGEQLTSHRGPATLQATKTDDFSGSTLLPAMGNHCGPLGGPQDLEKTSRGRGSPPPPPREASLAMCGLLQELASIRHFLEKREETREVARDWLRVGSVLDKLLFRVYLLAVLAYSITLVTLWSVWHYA
How it was run: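 Compounds added to the bath and contractions recorded isometrically. pD2 = negative log molar concentration giving 50% of maximum contraction, from individual concentration–response curves.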

[2] = biological target: T1, 5-hydroxytryptamine receptor 3A (Cavia porcellus); test: Antagonist activity at 5HT3 receptor in Hartley guinea-pig ileum assessed as effect on 5-hydroxytryptamine-induced muscle contraction; format: functional, tissue-based; design: concentration or dose not given beside the values
How it was run: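 Contractions to 5-HT recorded isometrically with and without compound present. Vehicle-treated preparation served as time-matched control. Antagonism expressed as the ratio of 5-HT contractile response in presence versus absence of compound.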

[3] = biological target: T1, 5-hydroxytryptamine receptor 3A (Cavia porcellus); test: Intrinsic activity at 5HT3 receptor in Hartley guinea-pig ileum assessed as muscle contraction at 0.1 mM relative to 5-hydroxytryptamine; format: tissue-based
[4] = biological target: T1, 5-hydroxytryptamine receptor 3A (Cavia porcellus); test: Intrinsic activity at 5HT3 receptor in Hartley guinea-pig ileum assessed as muscle contraction relative to 5-hydroxytryptamine; format: tissue-based

| Compound | pD2 [1] | Activity [2] [%] | Activity [3] | Intrinsic activity [4] |
| --- | --- | --- | --- | --- |
| CC(C)c1cccc2nc(N3CCN(C)CC3)oc12 | < 4 | 81 | inactive |  |
| CN1CCN(c2nc3cc(Br)ccc3o2)CC1 | 6.21 | 89 |  | 0.48 |
| CN1CCN(c2nc3cc(Cl)ccc3o2)CC1 | 6.07 | 92 |  | 0.5 |
| CCOC(=O)c1ccc2oc(N3CCN(C)CC3)nc2c1 | < 4 | 28 | inactive |  |
| CN1CCN(c2nc3ccccc3o2)CC1 | 5.01 | 82 |  | 0.62 |
| CN1C2CCCC1CC(NC(=O)c1nn(C)c3ccccc13)C2 (stereo not drawn) | < 4 | 100 | inactive |  |
| COc1cc(Cl)cc2nc(N3CCN(C)CC3)oc12 | 6.16 | 92 |  | 0.62 |
| COc1cc(C)cc2nc(N3CCN(C)CC3)oc12 | 6.13 | 91 |  | 0.56 |
| Cc1cc(Cl)cc2nc(N3CCN(C)CC3)oc12 | 6.7 | 94 |  | 0.24 |
| CN1CCN(c2nc3cc([N+](=O)[O-])ccc3o2)CC1 | 6.1 | 79 |  | 0.52 |
| NCCc1c[nH]c2ccc(O)cc12 | 5.34 |  |  | 1 |
| CN1CCN(c2nc3cc(C(F)(F)F)ccc3o2)CC1 | < 4 | 36 | inactive |  |
| CCc1ccc2oc(N3CCN(C)CC3)nc2c1 | < 4 | 63 | inactive |  |
| CN1CCN(c2nc3cc(Cl)cc(Cl)c3o2)CC1 | 6.51 | 90 |  | 0.14 |
| CN1CCN(c2nc3cc(F)ccc3o2)CC1 | 5.57 | 91 |  | 0.64 |
| CCc1cc(C)cc2nc(N3CCN(C)CC3)oc12 | 6.46 | 99 |  | 0.26 |
| COc1ccc2oc(N3CCN(C)CC3)nc2c1 | 4.78 | 74 |  | 0.78 |
| Cc1cc(C)c2oc(N3CCN(C)CC3)nc2c1 | 6.32 | 94 |  | 0.62 |
| Cc1cccc2nc(N3CCN(C)CC3)oc12 | 5.48 | 89 |  | 0.58 |
| CN1CCN(c2nc3cc(C(C)(C)C)ccc3o2)CC1 | < 4 | 47 | inactive |  |
| Cc1ccc2oc(N3CCN(C)CC3)nc2c1 | 6 | 87 |  | 0.72 |
| CN1CCN(c2nc3cccc(Cl)c3o2)CC1 | 5.5 | 90 |  | 0.24 |
| Cc1cc(Cl)c2oc(N3CCN(C)CC3)nc2c1 | 6.22 | 96 |  | 0.26 |
| CC(=O)c1ccc2oc(N3CCN(C)CC3)nc2c1 | < 4 | 22 | inactive |  |
| CN1CCN(c2nc3cc(N)ccc3o2)CC1 | 4.97 | 73 |  | 0.76 |
| COc1cccc2nc(N3CCN(C)CC3)oc12 | < 4 | 57 | inactive |  |
| CCc1cccc2nc(N3CCN(C)CC3)oc12 | 5.48 | 90 |  | 0.15 |
| CCc1cc(Cl)cc2nc(N3CCN(C)CC3)oc12 | 6.82 | 100 |  | 0.17 |
